According to ChEMBL document CHEMBL2177065, “14-Alkoxy- and 14-acyloxypyridomorphinans: μ agonist/δ antagonist opioid analgesics with diminished tolerance and dependence side effects” (J Med Chem, 2012):
Activity calls are given as the source filed them.

Columns and labels:
Mu-type opioid receptor [1] = biological target: T1, Mu-type opioid receptor (Homo sapiens, UniProt P35372); assay: Agonist activity at human mu opioid receptor expressed in CHO cells assessed as [35S]GTPgammaS binding at 10 uM by scintillation counting analysis; assay type: functional, cell-based
How it was run: (§1)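 Human KOR or MOR in CHO cell membranes (50 µg protein), 3 h at 25 °C, pH 7.4 Tris buffer with 100 mM NaCl, 10 mM MgCl2, 1 mM EDTA, 1 mM DTT, 0.1% BSA, GDP 40 µM and [35S]GTP-γ-S 50 pM. Stimulation = (S−B)/B×100, with Emax relative to U69,593 (KOR) or DAMGO (MOR). Curves were ten points, ≥3 experiments pooled. Antagonist Ke was taken from the shift in standard agonist EC50.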

[2] = biological target: T2, Kappa-type opioid receptor (Homo sapiens, UniProt P41145); assay: Agonist activity at human kappa opioid receptor expressed in CHO cells assessed as [35S]GTPgammaS binding by scintillation counting analysis; assay type: functional, cell-based; how it was run: as §1
[3] = system: Delta-type opioid receptor; assay: Agonist activity at delta opioid receptor expressed in rat/mouse NG108-15 cells assessed as [35S]GTPgammaS binding at 10 uM by scintillation counting analysis; assay type: functional, cell-based
How it was run: as §1, with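 “NG108-15” for “Human KOR or MOR in CHO”, “pM. Nonspecific binding with 40 µM GTP-γ-S; filtration and scintillation counting.” for “pM.”, “DADLE.” for “U69,593 (KOR) or DAMGO (MOR).”, “pooled.” for “pooled. Antagonist”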

Homo sapiens [4] = species: Homo sapiens; assay: Selectivity ratio of Ki for human kappa opioid receptor to Ki for human delta opioid receptor
[5] = biological target: Delta-type opioid receptor (Homo sapiens, UniProt P41143); assay: Displacement of [3H]DADLE from human delta opioid receptor expressed in CHO cells by scintillation counting analysis; assay type: cell-based
Homo sapiens [6] = species: Homo sapiens; assay: Selectivity ratio of Ki for human mu opioid receptor to Ki for human delta opioid receptor
[7] = system: Delta-type opioid receptor; assay: Antagonist activity at delta opioid receptor expressed in rat/mouse NG108-15 cells assessed as [35S]GTPgammaS binding by scintillation counting analysis; assay type: functional, cell-based
How it was run: as §1, with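 “NG108-15” for “Human KOR or MOR in CHO”, “pM. Nonspecific binding with 40 µM GTP-γ-S; filtration and scintillation counting.” for “pM.”, “DADLE.” for “U69,593 (KOR) or DAMGO (MOR).”, “pooled.” for “pooled. Antagonist”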

[8] = biological target: T2, Kappa-type opioid receptor; assay: Agonist activity at human kappa opioid receptor expressed in CHO cells assessed as [35S]GTPgammaS binding by scintillation counting analysis relative to U69,593; assay type: functional, cell-based; how it was run: as §1
[9] = biological target: T2, Kappa-type opioid receptor; assay: Displacement of [3H]U69,593 from human kappa opioid receptor expressed in CHO cells by scintillation counting analysis; assay type: cell-based
Mu-type opioid receptor [10] = biological target: T1, Mu-type opioid receptor; assay: Displacement of [3H]DAMGO from human mu opioid receptor expressed in CHO cells by scintillation counting analysis; assay type: cell-based
Mu-type opioid receptor [11] = biological target: T1, Mu-type opioid receptor; assay: Agonist activity at human mu opioid receptor expressed in CHO cells assessed as [35S]GTPgammaS binding by scintillation counting analysis relative to DAMGO; assay type: functional, cell-based; how it was run: as §1
Mu-type opioid receptor [12] = biological target: T1, Mu-type opioid receptor; assay: Agonist activity at human mu opioid receptor expressed in CHO cells assessed as [35S]GTPgammaS binding by scintillation counting analysis; assay type: functional, cell-based; how it was run: as §1
[13] = Agonist activity at delta opioid receptor expressed in rat/mouse NG108-15 cells assessed as [35S]GTPgammaS binding by scintillation counting analysis relative to DADLE; assay type: functional, cell-based
How it was run: as §1, with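 “NG108-15” for “Human KOR or MOR in CHO”, “pM. Nonspecific binding with 40 µM GTP-γ-S; filtration and scintillation counting.” for “pM.”, “DADLE.” for “U69,593 (KOR) or DAMGO (MOR).”, “pooled.” for “pooled. Antagonist”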

Mus musculus [14] = assay: Antinociceptive activity in icv dosed ICR mouse assessed as warm-water tail-withdrawal latency by tail flick assay in presence of naloxone; assay type: functional, organism-based
Mus musculus [15] = assay: Antinociceptive activity in icv dosed ICR mouse assessed as warm-water tail-withdrawal latency administered bid for 3 days; assay type: functional
Mus musculus [16] = assay: Antinociceptive activity in ICR mouse assessed as warm-water tail-withdrawal latency at 1 nmol, icv by tail flick assay; assay type: functional
How it was run: (§2)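 Male ICR mice dosed i.c.v. in 5 µL (test compounds in 100% DMSO, morphine in water) under light ether anaesthesia. Tail withdrawal from 55 °C water, 10 s cutoff, tested 10–180 min post-injection. %MPE computed against pre-drug baseline. A50 with 95% confidence limits by linear regression at time of peak effect.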

CHO [17] = assay: Activity at human MOR/mouse DOR expressed in CHO cells assessed as increase in forskolin-stimulated cAMP accumulation at 30 nM after drug exposure for 20 hrs followed by washout in the presence of naloxone; assay type: functional, cell-based
How it was run: (§3)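 MOR/DOR co-expressing CHO cells (mouse N-cMyc DOR + human MOR) exposed 20 h to drug, then washed three times with serum-free medium and preincubated 20 min at 37 °C with IBMX 500 µM. Then 10 min at 37 °C with forskolin 100 µM/IBMX 500 µM, with or without 10 µM naloxone. Read-out was cAMP by [3H]cAMP–protein kinase binding against a standard curve. Mean of n=3.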

Mus musculus [18] = assay: Antinociceptive activity in icv dosed ICR mouse assessed as warm-water tail-withdrawal latency by tail flick assay; assay type: functional; how it was run: as §2
[19] = biological target: T2, Kappa-type opioid receptor; assay: Agonist activity at human kappa opioid receptor expressed in CHO cells assessed as [35S]GTPgammaS binding at 10 uM by scintillation counting analysis; assay type: functional, cell-based; how it was run: as §1
[20] = Activity at human MOR/mouse DOR expressed in CHO cells assessed as inhibition of DAMGO-mediated forskolin-stimulated cAMP accumulation at 30 nM after 20 hrs by scintillation counting analysis; assay type: functional
How it was run: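 CHO cells stably co-expressing human MOR and cMyc-tagged mouse DOR were pretreated 20 h with 30 nM drug or medium, then washed. They were preincubated 20 min with 500 µM IBMX, then given 15 min with IBMX, 100 µM forskolin and graded DAMGO at 37 °C. cAMP was measured by [3H]cAMP–protein kinase binding against a standard curve.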

CHO [21] = assay: Activity at human MOR/mouse DOR expressed in CHO cells assessed as increase in forskolin-stimulated cAMP accumulation at 30 nM after drug exposure for 20 hrs followed by washout; assay type: functional, cell-based; how it was run: as §3
Mus musculus [22] = assay: Antinociceptive activity in ICR mouse assessed as warm-water tail-withdrawal latency at 10 nmol, icv by tail flick assay; assay type: functional; how it was run: as §2

Sequence of Delta-type opioid receptor (Homo sapiens, UniProt P41143) (P41143 whole entry): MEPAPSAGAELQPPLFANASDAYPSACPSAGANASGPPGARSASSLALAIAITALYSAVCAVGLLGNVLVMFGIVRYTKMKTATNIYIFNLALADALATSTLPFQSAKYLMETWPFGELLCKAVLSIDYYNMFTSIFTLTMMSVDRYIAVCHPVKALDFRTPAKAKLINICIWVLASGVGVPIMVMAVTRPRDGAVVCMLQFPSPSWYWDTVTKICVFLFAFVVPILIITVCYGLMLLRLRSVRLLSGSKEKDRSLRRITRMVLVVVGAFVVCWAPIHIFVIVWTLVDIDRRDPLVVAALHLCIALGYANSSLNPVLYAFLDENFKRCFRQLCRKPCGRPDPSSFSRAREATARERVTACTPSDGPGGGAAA
T2 sequence (P41145 whole entry): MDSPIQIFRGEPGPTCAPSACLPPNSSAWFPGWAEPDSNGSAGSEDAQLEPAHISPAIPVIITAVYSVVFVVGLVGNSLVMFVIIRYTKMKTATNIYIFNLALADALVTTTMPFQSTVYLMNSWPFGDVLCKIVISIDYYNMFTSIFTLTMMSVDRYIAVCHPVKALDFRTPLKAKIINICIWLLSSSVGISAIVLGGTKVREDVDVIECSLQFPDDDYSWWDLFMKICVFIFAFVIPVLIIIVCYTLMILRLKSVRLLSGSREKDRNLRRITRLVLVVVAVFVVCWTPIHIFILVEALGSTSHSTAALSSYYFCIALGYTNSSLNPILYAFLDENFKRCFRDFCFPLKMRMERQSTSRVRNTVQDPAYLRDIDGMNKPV
T1 sequence (P35372 whole entry): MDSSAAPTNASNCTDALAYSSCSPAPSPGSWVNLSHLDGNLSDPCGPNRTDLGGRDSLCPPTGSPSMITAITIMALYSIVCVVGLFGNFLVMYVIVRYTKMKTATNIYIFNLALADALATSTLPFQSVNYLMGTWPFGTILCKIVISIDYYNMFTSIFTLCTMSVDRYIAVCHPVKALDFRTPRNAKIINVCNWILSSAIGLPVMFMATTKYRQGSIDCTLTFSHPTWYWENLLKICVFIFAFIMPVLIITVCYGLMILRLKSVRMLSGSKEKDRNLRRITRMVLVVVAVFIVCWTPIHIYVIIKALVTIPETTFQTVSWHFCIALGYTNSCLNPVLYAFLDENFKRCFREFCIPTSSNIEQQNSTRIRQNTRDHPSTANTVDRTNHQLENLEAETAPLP

Row | SMILES | Activity (Mu-type opioid receptor [1]) | EC50 [2] | Activity [3] | Ratio Ki (Homo sapiens [4]) | Ki [5] | Ratio Ki (Homo sapiens [6]) | Ke [7] | Emax [8] | Ki [9] | Ki (Mu-type opioid receptor [10]) | Emax (Mu-type opioid receptor [11]) | EC50 (Mu-type opioid receptor [12]) | Activity (Mus musculus [14]) | A50 (Mus musculus [18]) | Activity (Mus musculus [18]) | other results
1 | Oc1ccc2c3c1O[C@H]1c4ncc(-c5ccc(Cl)cc5)cc4C[C@@]4(OCc5ccccc5)[C@@H](C2)N(CC2CC2)CC[C@]314 | inactive | 27 nM | inactive | 2.8 | 1.91 nM | 4.4 | 0.64 nM | 15% | 5.33 nM | 8.42 nM |  |  |  |  |  | 
2 | CN1CC[C@]23c4c5ccc(O)c4O[C@H]2c2ncc(-c4ccc(Cl)cc4)cc2C[C@@]3(OC(=O)Cc2ccccc2)[C@H]1C5 |  | 109 nM |  | 18 | 0.97 nM | 1.5 | 3.38 nM | 36% | 17 nM | 1.43 nM | 122% | 87 nM |  |  |  | Emax [13]: 27%
3 | Oc1ccc2c3c1O[C@H]1c4ncc(-c5ccc(Cl)cc5)cc4C[C@@]4(OC/C=C/c5ccccc5)[C@@H](C2)N(CC2CC2)CC[C@]314 | inactive |  | inactive | 0.89 | 3.74 nM | 0.81 |  |  | 3.31 nM | 3.03 nM |  |  |  |  |  | 
4 | CO[C@@]12Cc3cc(-c4ccc(Cl)cc4)cnc3[C@@H]3Oc4c(O)ccc5c4[C@@]31CCN(CC1CC1)[C@@H]2C5 | inactive |  | inactive | 2.8 | 1.95 nM | 22 |  |  | 5.37 nM | 41.9 nM |  |  |  |  |  | 
5 | Oc1ccc2c3c1O[C@H]1c4ncc(-c5ccc(Cl)cc5)cc4C[C@@]4(OCCCc5ccccc5)[C@@H](C2)N(CC2CC2)CC[C@]314 |  |  | inactive |  |  |  | 0.091 nM |  |  |  | 72% |  | inactive | 0.35 nmol | Dose-dependent effect | A50 (Mus musculus [15]): 2.78 nmol; %max (Mus musculus [16]): 75%; Activity (CHO [17]): inactive; Activity [19]: inactive; Emax at 0.03 µM [20]: 40%; Activity (CHO [21]): inactive
6 | CO[C@@]12Cc3cc(-c4ccc(Cl)cc4)cnc3[C@@H]3Oc4c(O)ccc5c4[C@@]31CCN(C)[C@@H]2C5 |  | 633 nM | inactive | 17 | 1.63 nM | 4.8 | 1.6 nM | 36% | 28 nM | 7.89 nM | 118% | 379 nM | inactive | 1.44 nmol | Dose-dependent effect | %max (Mus musculus [22]): 98%
7 | O=C(CCc1ccccc1)O[C@@]12Cc3cc(-c4ccc(Cl)cc4)cnc3[C@@H]3Oc4c(O)ccc5c4[C@@]31CCN(CC1CC1)[C@@H]2C5 | inactive | 13 nM | inactive | 2.9 | 4.13 nM | 0.62 | 1.86 nM | 25% | 12 nM | 2.58 nM |  |  |  |  |  | 
8 | CN1CC[C@]23c4c5ccc(O)c4O[C@H]2c2ncc(-c4ccc(Cl)cc4)cc2C[C@@]3(OC/C=C/c2ccccc2)[C@H]1C5 |  |  |  | 1.4 | 1.14 nM | 0.36 |  |  | 1.55 nM | 0.41 nM | 130% | 4.27 nM | inactive | 0.23 nmol | Dose-dependent effect | %max (Mus musculus [16]): 91%; Emax [13]: 84%
